APP 5'UTR act – APP 5'UTR luciferase reporter activation; AID 1276; activation, % at 2 µM; 1% of 190,000 active; SH-SY5Y APP 5'UTR luciferase reporter, luminescence; zero percent = DMSO vehicle wells;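 active = activation above a set limit, based on mean plus 3 SD of controls, cut at about 140% in these data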
NF-kB expr up – compounds increasing NF-kB expression in human neuronal cells. NF-kB reporter expression; active compounds read high. 1.6% of 190,000 active. fold change at 12.5 µM; in the data active = fold change above about 3.3
STAT1 blocker – STAT1 signaling inhibition; AID 920; inhibition, % at 5.5 µM; 0.35% of 200,000 active; NIH 3T3 STAT1-luciferase reporter, IFN-gamma, luminescence;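 active = inhibition above a set limit, the mean inhibition across all tested compounds plus 3 SD, cut at about 34% in these data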;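 note: 0% = IFN-gamma with DMSO and 100% = IFN-gamma with 300 µM nifuroxazide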
STAT3 activator – STAT3 signaling activation. U3A cells, IL-6 STAT3-luciferase reporter, luminescence; 100% = signal with IL-6 EC80 alone. activation (% of control), % at 5.6 µM. 0.91% of 190,000 active;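 active = activation above the screen-wide mean of compound activation plus 3 SD, cut at about 130% in these data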;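 note: 0% = background luminescence of wells with medium and substrate only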
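Material: human U3A cells carrying STAT3-luciferase construct. Measured by: reporter luminescence signal. Timing: compound 1 h, then IL-6 6 h at 37 °C.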
STAT3 blocker – reduces IL-6 driven STAT3 reporter signal. U3A cells, IL-6 STAT3-luciferase reporter, luminescence; host cell line lacks STAT1. inhibition, % at 5.5 µM. 0.89% of 190,000 active;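 active = inhibition above the mean inhibition across all screened compounds plus 3 SD, cut at about 44% in these data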;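 note: 0% = DMSO only wells and 100% = 100 µM nifuroxazide control wells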
STAT1 activator – activators of IFN-gamma induced STAT1 signaling; NIH 3T3 STAT1-luciferase reporter, luminescence; 100% = IFN-gamma alone, no compound; activation (% of control), % at 5.5 µM; 2.6% of 200,000 active; AID 932;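 active = activation above the screen-wide mean activation plus 3 SD, cut at about 130% in these data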;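 note: raw ratio to IFN-gamma control signal so 100% means no change and 0% no light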
The depositor's hits bear a star; . = not tested or not shown. Rows were chosen to be rich in hits. Some 4.9% of all compounds tested hit in one or more screens of this group.

SMILES	APP 5'UTR act	NF-kB expr up	STAT1 blocker	STAT3 activator	STAT3 blocker	STAT1 activator
Cc1ccc(-c2cc(C(F)(F)F)c(C#N)c(SCC(=O)O)n2)cc1	4	1	0	135*	-39	98
Cc1ccc(-c2nsc3c(N4CCC(C(N)=O)CC4)ncnc23)cc1	142*	1.7	-3	114	-12	104
COc1cc(NC(=O)c2ccccc2Cl)ccc1NC(=O)c1ccco1	93	3.1	-51	85	21	146*
CCOc1ncccc1C(=O)N=C1SCCN1C(=O)c1cccnc1OCC	-9	1	2	103	1	97
CC1=C(C(=O)OCc2ccccc2)C(c2cccnc2)c2c(n(C)c(=O)n(C)c2=O)N1 (configuration not stated)	-5	0.7	-2	92	19	102
Oc1ccccc1-c1cc(-c2ccco2)[nH]n1	115	3.9*	-3	132	-30	102
CN(c1ccc(C(=O)NCCc2ccccc2)cc1)S(C)(=O)=O	92	2.8	-37	111	-14	141*
CCC(=O)c1ccc(OCC(O)Cn2nnc3ccccc32)cc1 (configuration not stated)	20	1.4	-6	107	0	104
O=C(NCCc1cccs1)C1CC(c2c(Cl)cccc2Cl)=NO1 (configuration not stated)	22	1.2	3	96	16	98
Cc1ccc2nc(NCc3ccccc3)[nH]c2c1	-10	4.8*	-18	105	0	116
O=C(Nc1cc(S(=O)(=O)N2CCCCC2)ccc1O)c1ccccc1NS(=O)(=O)c1ccc(F)cc1	-6	0.98	1	99	4	99
O=C(NCC1CCCO1)c1ccc2c(=O)n(Cc3ccco3)c(SCC(=O)N3CCCC3)nc2c1 (configuration not stated)	17	0.6	35*	93	19	68
CCOc1ccc(C(=O)/C=C/c2ccc(SC)cc2)cc1	4	0.99	-1	105	-1	101
CC(=O)c1cccc(N(C(=O)CNC(=O)c2ccco2)C(C(=O)NCc2ccco2)c2ccccc2)c1 (configuration not stated)	6	1.1	0	106	-4	98
CCCCOc1ccc(-c2cc(C(=O)NNC(=S)NCC)c3ccccc3n2)cc1	154*	4.1*	59*	28	87*	45
COc1ccc(-c2nc(CCl)cs2)cc1	4	2.4	-18	95	14	118
CC1=Nc2cc([N+](=O)[O-])ccc2NC(C)(C)C1	136*	1.1	-2	105	-7	102
CCc1ccc2nc(NC(=O)CCCc3cccs3)sc2c1	.	1.9	-20	111	-15	118
COc1ccc(OCC(=O)Nc2cc(OC)cc(OC)c2)cc1	-3	1.3	-6	104	2	106
Oc1ccc(Cl)cc1-c1cc(-c2cccc(Br)c2)n[nH]1	9	1.3	0	97	11	100
CC(C)c1ccc(Nc2nc(CC(=O)O)cs2)cc1	242*	7.2*	-17	83	22	115
CS/C(N)=N/N=C/c1ccc([N+](=O)[O-])cc1	41	1.9	-35	104	-4	131*
O=C(NCCCCc1ccccc1)C12CN(Cc3ccccc3)CC1C(c1ccc([N+](=O)[O-])cc1)=NO2 (configuration not stated)	7	0.89	6	99	6	95
CC(C)c1ccc(C(=O)NN2C(=O)C3CCCCC3C2=O)cc1 (configuration not stated)	55	1.6	-48	92	17	144*
Cc1nnc(NC(=O)C2CCCN2S(=O)(=O)c2ccc(Cl)cc2)s1 (configuration not stated)	-13	1.1	2	99	7	98
SMILES	APP 5'UTR act	NF-kB expr up	STAT1 blocker	STAT3 activator	STAT3 blocker	STAT1 activator
CN(C)S(=O)(=O)c1cccc(C(=O)OCC(=O)NC2CCCc3ccccc32)c1 (configuration not stated)	2	0.97	2	104	-5	98
CCOC(=O)/C=C(\C)Nc1cc(C)nn1-c1ccccc1	-14	1.2	-1	97	8	102
Cc1ccc(SCC(=O)c2c(C)nc3cc(C)ccn23)cc1	-17	3.5*	0	88	17	98
O=C(O)c1c(-c2ccc(Cl)cc2)cn2ccccc12	16	2.1	-38	112	-14	135*
c1ccn2cc(C34CC5CC(CC(C5)C3)C4)nc2c1	21	.	3	100	5	96
Fc1ccccc1/C=N/Nc1ncnc2ccccc12	76	7.9*	-29	84	26	127
O=C1C(Nc2ccccc2)=C/C(=N/S(=O)(=O)c2cccs2)c2ccccc21	20	0.83	-3	136*	-41	103

Assay outcomes: PubChem, several laboratories
